# Reference: ChEMBL document CHEMBL4028872, “Structure-Activity Relationship, Pharmacological Characterization, and Molecular Modeling of Noncompetitive Inhibitors of the Betaine/γ-Aminobutyric Acid Transporter 1 (BGT1)” (J Med Chem, 2017)
# Calls of active or inactive are those of the source. The rule behind the calls is not given here.
# How the values were obtained:
# [1] = target: Alpha-2C adrenergic receptor (Homo sapiens) (UniProt P18825); test: Displacement of [3H]rauwolscine from human alpha-2C adrenergic receptor expressed in MDCK cell membranes at 10 uM after 90 mins by scintillation counting method
# [2] = target: Sodium- and chloride-dependent betaine transporter (Homo sapiens, UniProt P48065, V337I); test: Inhibition of human BGT1 V337I mutant expressed in tsA201 cells assessed as reduction in [3H]GABA uptake after 3 mins by scintillation counting method; type: cell-based
# Method in brief: (§1)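 Site-directed mutant transporters transiently transfected (PolyFect) into tsA201 cells, plated and used about 24 h later. Cells were washed with HBSS containing 20 mM HEPES, 1 mM CaCl2 and 1 mM MgCl2, pH 7.4. IC50 was taken from variable-slope sigmoidal fits. Triplicates, at least three independent experiments.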
# [3] = target: 5-hydroxytryptamine receptor 1D (Homo sapiens) (UniProt P28221); test: Displacement of [3H]GR125743 from human 5-HT1D receptor expressed in HEKT cell membranes at 10 uM after 90 mins by scintillation counting method
# [4] = target: Sodium- and chloride-dependent betaine transporter (Homo sapiens, UniProt P48065, K317R); test: Inhibition of human BGT1 K317R mutant expressed in tsA201 cells assessed as reduction in [3H]GABA uptake after 3 mins by scintillation counting method; type: cell-based; method in brief: as §1
# [5] = target: Sodium- and chloride-dependent betaine transporter (Homo sapiens, UniProt P48065, C382T); test: Inhibition of human BGT1 C382T mutant expressed in tsA201 cells assessed as reduction in [3H]GABA uptake after 3 mins by scintillation counting method; type: cell-based; method in brief: as §1
# [6] = target: Sodium- and chloride-dependent betaine transporter (Homo sapiens, UniProt P48065, H312N); test: Inhibition of human BGT1 H312N mutant expressed in tsA201 cells assessed as reduction in [3H]GABA uptake after 3 mins by scintillation counting method; type: cell-based; method in brief: as §1
# [7] = target: Sodium- and chloride-dependent betaine transporter (Homo sapiens, UniProt P48065, F295Y); test: Inhibition of human BGT1 F295Y mutant expressed in tsA201 cells assessed as reduction in [3H]GABA uptake after 3 mins by scintillation counting method; type: cell-based; method in brief: as §1
# Sodium- and chloride-dependent betaine transporter (Homo sapiens, UniProt P48065, F295Y), sequence (P48065 whole entry F295Y): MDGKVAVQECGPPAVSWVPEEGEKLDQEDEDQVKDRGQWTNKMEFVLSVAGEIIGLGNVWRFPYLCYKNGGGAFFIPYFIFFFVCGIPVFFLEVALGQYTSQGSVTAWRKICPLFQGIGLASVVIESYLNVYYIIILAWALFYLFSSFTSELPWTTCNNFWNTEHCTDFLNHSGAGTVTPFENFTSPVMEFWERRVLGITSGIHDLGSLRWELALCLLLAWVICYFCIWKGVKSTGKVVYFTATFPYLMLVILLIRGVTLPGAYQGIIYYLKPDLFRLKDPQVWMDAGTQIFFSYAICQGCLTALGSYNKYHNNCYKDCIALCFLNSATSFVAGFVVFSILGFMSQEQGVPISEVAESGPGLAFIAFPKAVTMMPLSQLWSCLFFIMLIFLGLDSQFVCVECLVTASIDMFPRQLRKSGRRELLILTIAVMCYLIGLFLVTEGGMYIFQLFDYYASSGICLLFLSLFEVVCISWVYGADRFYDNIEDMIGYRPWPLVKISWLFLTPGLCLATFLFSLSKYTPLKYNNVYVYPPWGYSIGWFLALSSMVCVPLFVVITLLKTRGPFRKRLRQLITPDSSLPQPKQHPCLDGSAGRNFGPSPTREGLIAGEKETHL
# Sodium- and chloride-dependent betaine transporter (Homo sapiens, UniProt P48065, V337I), sequence (P48065 whole entry V337I): as the sequence (P48065 whole entry F295Y) above, with Y295F, V337I counted along it
# Sodium- and chloride-dependent betaine transporter (Homo sapiens, UniProt P48065, H312N), sequence (P48065 whole entry H312N): as the sequence (P48065 whole entry F295Y) above, with Y295F, H312N counted along it
# 5-hydroxytryptamine receptor 1D (Homo sapiens), sequence (P28221 whole entry): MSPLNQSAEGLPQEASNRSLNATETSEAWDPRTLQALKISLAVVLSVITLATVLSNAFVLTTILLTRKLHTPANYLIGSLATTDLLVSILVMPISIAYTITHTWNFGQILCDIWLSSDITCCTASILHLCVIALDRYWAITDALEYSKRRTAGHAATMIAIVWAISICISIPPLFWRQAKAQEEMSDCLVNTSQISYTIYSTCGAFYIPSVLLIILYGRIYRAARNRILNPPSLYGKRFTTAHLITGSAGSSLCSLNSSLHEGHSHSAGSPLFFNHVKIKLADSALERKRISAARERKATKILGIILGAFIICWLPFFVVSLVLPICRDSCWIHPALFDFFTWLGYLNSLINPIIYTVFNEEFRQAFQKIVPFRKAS
# Sodium- and chloride-dependent betaine transporter (Homo sapiens, UniProt P48065, K317R), sequence (P48065 whole entry K317R): as the sequence (P48065 whole entry F295Y) above, with Y295F, K317R counted along it
# Sodium- and chloride-dependent betaine transporter (Homo sapiens, UniProt P48065, C382T), sequence (P48065 whole entry C382T): as the sequence (P48065 whole entry F295Y) above, with Y295F, C382T counted along it
# Alpha-2C adrenergic receptor (Homo sapiens), sequence (P18825 whole entry): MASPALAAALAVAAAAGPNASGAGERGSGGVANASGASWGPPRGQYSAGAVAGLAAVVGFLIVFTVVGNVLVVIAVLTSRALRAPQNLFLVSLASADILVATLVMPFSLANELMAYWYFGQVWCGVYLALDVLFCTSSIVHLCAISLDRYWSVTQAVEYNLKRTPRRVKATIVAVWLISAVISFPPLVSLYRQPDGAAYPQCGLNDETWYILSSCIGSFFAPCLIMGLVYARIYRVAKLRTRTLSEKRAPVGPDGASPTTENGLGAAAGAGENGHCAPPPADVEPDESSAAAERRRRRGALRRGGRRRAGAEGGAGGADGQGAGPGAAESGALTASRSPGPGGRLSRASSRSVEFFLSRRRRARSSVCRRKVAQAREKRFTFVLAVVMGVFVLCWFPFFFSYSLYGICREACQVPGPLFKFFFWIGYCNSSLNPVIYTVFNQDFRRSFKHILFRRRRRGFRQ
smiles,measurement,setting,value
O=C(NC1CCN(Cc2ccccc2)CC1)c1ccc(Cl)cc1Cl,inhibition,[1],Active
same,IC50,[2]; read-out: IC50,6 µM
same,IC50,[2]; read-out: pIC50 (converted),4.9 µM
same,inhibition,[3],Active
same,IC50,[4],13 µM
same,IC50,[5],15 µM
same,IC50,[6],8 µM
same,IC50,[7]; read-out: IC50,5 µM
same,IC50,[7]; read-out: pIC50 (converted),4.07 µM
